This is an account of results in PMC8926038 (Multiple sclerosis and related disorders, 2022).

Structures can show the parent of a compound that is named as a salt.

The subject of data set [1] is C3 secretion from inflammation-induced astrocytes. The data set is described as follows: C3 secretion. It counts as cell-based, human. The essentials: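 Primary human cortical astrocytes on PLL-coated plates; after 24 h, medium replaced with 50% v/v supernatant from resting or LPS (100 ng/ml) plus CD3/CD28 bead-stimulated PBMC, with test compound or matched DMSO. Screen run twice at single concentrations; titrations at 0–1000 nM (n = 3), IC50 from best-fit curves. Supernatant C3 by ELISA at 24 h, reported as % of stimulated DMSO after unstimulated subtraction.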

The test system of data set [2] is astrocytes. To be noted: in vitro pre-treatment, 25 μM, stimulation with IL1β; ref Galloway et al., 2017; cited from earlier work.
The conditions of data set [3]: doses over 400 mg/day; ref Utili et al., 1977; cited from earlier work.
Data set [4] relates to secretome of inflammation-induced astrocytes. It counts as cell-based, human. The note with it: SOMAscan, n = 1; for secretion of "toxic astrocyte signature" biomarkers: normalized toxic vs resting astrocytes index.
In data set [5] the test system is human induced pluripotent stem cells (iPSCs)-differentiated astrocytes. The note with it: pretreatment, in the presence of inflammatory stimuli; ref Colombo et al., 2020; cited from earlier work.
[6] abbreviates: inflammation-induced astrocytes.

For the molecule `COC(=O)/C=C/C(=O)OC` [DMF, dimethyl fumarate], the “C3 secretion by astrocytes” value in data set [1] (library screen at 100 nM) is listed as “not at 100 nM”; in data set [1] (library screen at 10 μM) it was “inhibited”. Further, the “secretion of proinflammatory cytokines and oxidative stress” value in data set [2] is given as “reduced”.
With `O=C1CN(/N=C/c2ccc(-c3ccc([N+](=O)[O-])cc3)o2)C(O)=N1` [Dantrolene], in data set [1] (drug library screen), the “inhibition of secretion of C3” value came out at 77.7%. The hepatotoxicity result in data set [3] is given as “serious hepatotoxicity”.
`CC(C)c1cc(-c2n[nH]c(=O)n2-c2ccc3c(ccn3C)c2)c(O)cc1O` [Ganetespib]: in data set [4], the “secretion of proteins from astrocytes not activated by inflammatory stimuli” value is reported as “inhibited” and the “secretion of "toxic astrocyte signature" biomarkers” value is on record as “strongly reduced secretion of all biomarkers”.
For `CO[C@H]1C[C@@H]2CC[C@@H](C)[C@@](O)(O2)C(=O)C(=O)N2CCCC[C@H]2C(=O)O[C@H]([C@H](C)C[C@@H]2CC[C@@H](O)[C@H](OC)C2)CC(=O)[C@H](C)/C=C(\C)[C@@H](O)[C@@H](OC)C(=O)[C@H](C)C[C@H](C)/C=C/C=C/C=C/1C` [Rapamycin], the “secretion of "toxic astrocyte signature" biomarkers” value in data set [4] is recorded as “did not have potent effect on secretion of most”. Besides, in data set [4] (setting [6]), the “secretion of CCL20, TNFAIP6 and CFB” value is given as “elevated”; the “secretion of CCL20 and CCL8” value is listed as “increased”; the “secretion of SERPINA3” value was “failed to inhibit”.
In the case of `CCCCCCCCc1ccc(CCC(N)(CO)CO)cc1` [fingolimod], the “secretion of proinflammatory cytokines” value in data set [5] is “reduced”.
Consider `CCc1cc(/C(C)=N/OCc2ccc(C3CCCCC3)c(C(F)(F)F)c2)ccc1CN1CC(C(=O)O)C1` [siponimod], for which, in data set [5], the “secretion of proinflammatory cytokines” value was “reduced”.
